According to ChEMBL document CHEMBL1932940, “Xanthohumol induces apoptosis in human malignant glioblastoma cells by increasing reactive oxygen species and activating MAPK pathways” (J Nat Prod, 2011):
The source made the active and inactive calls.

What was measured:
U-87 MG [1] = test: Induction of cell cycle arrest in human U87MG cells assessed as accumulation at S phase at 1 to 20 uM after 48 hrs by flow cytometric analysis; assay type: functional, cell-based; conditions: U-87MG ATCC
Method in brief: (§1)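 2 × 10^5 cells per dish exposed 48 h (1−20 μM per legend); harvested, fixed in cold 70% ethanol at −20 °C, stained with propidium iodide plus RNase A (100 U/mL) 30 min at room temperature; percentage in G1, S, G2/M by flow cytometry. Three experiments in triplicate.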

T98G [2] = test: Induction of apoptosis in human T98G cells assessed as decrease in mitochondrial depolarization at 20 uM after 24 hrs by […] fluorescence analysis in presence of 5 mM NAC; assay type: functional, cell-based
Method in brief: (§2)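 T98G treated with 20 μM for 4−24 h (NAC 5 mM where stated), then loaded with 5 nM TMRE for 30 min at 37 °C; fluorescence by flow cytometry (FL-2); percentage of cells with depolarized mitochondria reported. Three experiments in triplicate (n = 3 for NAC set).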

T98G [3] = test: Anticancer activity against human T98G cells assessed as decrease in cell viability at 10 uM after 48 hrs by MTT assay; assay type: functional, cell-based
Method in brief: (§3)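 Cells (T98G, U87-MG, NHA; 3 × 10^4 per well) plated, next day exposed to serial dilutions (1−50 μM) for 48 h at 37 °C, 5% CO2. MTT (5 mg/mL) added for 3 h; crystals solubilized in 50% DMF/20% SDS pH 4.5; OD at 620 nm. Viability = % of DMSO (0.1% final) controls. Means ± SEM, three experiments in triplicate.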

T98G [4] = test: Induction of apoptosis in human T98G cells assessed as increase in mitochondrial depolarization at 20 uM after 4 hrs by […] fluorescence analysis; assay type: functional, cell-based; method in brief: as §2
T98G [5] = test: Induction of apoptosis in human T98G cells assessed as increase in ROS production at 20 uM measured every 5 mins for 5 to 120 mins by DCFH-DA staining-based flow cytometric analysis; assay type: functional, cell-based
Method in brief: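 T98G incubated with 20 μM, with or without 5 mM NAC pretreatment, for 5−120 min or 24 h; washed, resuspended at 2 × 10^5 cells/mL in HBSS with 10 μM DCFH-DA, 20 min at 37 °C; DCF fluorescence read by flow cytometry (FL1), also viewed by fluorescence microscopy.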

U-87 MG [6] = test: Induction of apoptosis in human U87MG cells at 50 uM after 48 hrs by propidium iodide staining based flow cytometric analysis; assay type: functional, cell-based; conditions: U-87MG ATCC
Method in brief: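 Cells treated 1−50 μM for 24 or 48 h, washed in PBS, resuspended in 0.1% sodium citrate, 0.1% Triton X-100, 50 μg/mL propidium iodide, 30 min at 4 °C in dark. Nuclei analyzed by flow cytometry, DNA on log scale, debris gated out; percent hypodiploid (sub-G1) nuclei reported. Three experiments in triplicate.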

T98G [7] = test: Induction of apoptosis in human T98G cells assessed as caspase activation at 20 uM after 24 hrs pretreated with 25 uM pancaspase inhibitor Z-VAD-FMK; assay type: functional, cell-based
Method in brief: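 T98G pretreated with Z-VAD-FMK (25 μM), then exposed to test agent; apoptotic (hypodiploid) nuclei quantified by propidium iodide flow cytometry. Means ± SEM, three experiments in triplicate.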

[8] = Cytotoxicity against normal human astrocytes assessed as decrease in cell viability after 48 hrs by MTT assay; assay type: cell-based; conditions: astrocyte; method in brief: as §3
U-87 MG [9] = test: Induction of cell cycle arrest in human U87MG cells assessed as accumulation at G2/M phase at 1 to 20 uM after 48 hrs by flow cytometric analysis; assay type: functional, cell-based; conditions: U-87MG ATCC; method in brief: as §1
T98G [10] = test: Induction of apoptosis in human T98G cells assessed as increase in cytosolic cytochrome c release at 20 uM after 8 hrs by Western blot analysis; assay type: functional, cell-based
Method in brief: (§4)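 T98G exposed to 20 μM for various times (0−48 h), NAC 5 mM where stated. Total lysates, or digitonin-permeabilized cytosolic and mitochondrial fractions (10000g, 15 min, 4 °C) for cytochrome c, blotted for caspase-3, caspase-9, PARP (1:1000), Bcl-2 (1:500), cytochrome c; β-actin loading control; ECL detection. Three experiments.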

[11] = target: T1, MAP kinase p38 (Homo sapiens) (UniProt O15264+Q15759+Q16539+P53778); test: Induction of p38 phosphorylation in human T98G cells at 20 uM measured after 24 hrs by Western blot analysis; assay type: cell-based
Method in brief: (§5)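 T98G exposed to 20 μM for 5−120 min or 24 h, with or without 5 mM NAC. Lysates (Tris/deoxycholate/SDS/IGEPAL with protease and phosphatase inhibitors) immunoblotted with anti-p-ERK, ERK1/2 (1:1000), p-p38, p38; ECL detection; phospho signals normalized to total ERK1/2 or p38. Three experiments.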

T98G [12] = test: Induction of apoptosis in human T98G cells at 20 uM after 48 hrs by flow cytometric analysis pretreated with 20 uM Erk inhibitor PD98059 for 30 mins; assay type: functional; set-up: scale not given: the % may be the effect or the level left
Method in brief: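 T98G pretreated with PD98059 (20 μM, 30 min), SB203580 (5 μM, 1 h) or SP600125 (5 μM, 1 h), then exposed to 20 μM for 48 h; hypodiploid nuclei quantified by propidium iodide flow cytometry. Means ± SEM, three experiments in triplicate.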

T98G [13] = test: Induction of apoptosis in human T98G cells assessed as cleavage PARP protein level at 20 uM after 24 hrs by Western blot analysis in presence of 5 mM NAC; assay type: functional, cell-based; method in brief: as §4
T98G [14] = test: Induction of cell cycle arrest in human T98G cells assessed as accumulation at G0/G1 phase at 1 to 20 uM after 48 hrs by flow cytometric analysis; assay type: functional, cell-based; method in brief: as §1
T98G [15] = test: Induction of apoptosis in human T98G cells assessed as increase in ROS production at 20 uM after 48 hrs by DCFH-DA staining-based flow cytometric analysis in presence of 10 uM ascorbic acid; assay type: functional, cell-based
[16] = target: T1, MAP kinase p38 (Homo sapiens); test: Induction of p38 phosphorylation in human T98G cells at 20 uM after 30 to 60 mins for 2 hrs by Western blot analysis in presence of 5 mM NAC; assay type: cell-based; method in brief: as §5
[17] = target: Mitogen-activated protein kinase; ERK1/ERK2 (Homo sapiens) (UniProt P27361+P28482); test: Induction of Erk1/2 phosphorylation in human T98G cells at 20 uM measured every 5 mins for 2 hrs by Western blot analysis in presence of 5 mM of NAC; assay type: cell-based; method in brief: as §5
T98G [18] = test: Induction of apoptosis in human T98G cells assessed as increase in caspase-9 expression level at 20 uM after 8 hrs by Western blot analysis; assay type: functional, cell-based; method in brief: as §4
T98G [19] = test: Induction of apoptosis in human T98G cells assessed as increase in mitochondrial depolarization at 20 uM after 24 hrs by […] fluorescence analysis; assay type: functional; method in brief: as §2
T98G [20] = test: Induction of cell cycle arrest in human T98G cells assessed as accumulation at G2/M phase at 1 to 20 uM after 48 hrs by flow cytometric analysis; assay type: functional, cell-based; method in brief: as §1
[21] = Toxicity in mouse; assay type: organism-based; conditions: in vivo
T98G [22] = test: Anticancer activity against human T98G cells assessed as decrease in cell viability at 20 uM after 48 hrs by MTT assay; assay type: functional, cell-based; method in brief: as §3
T98G [23] = test: Induction of apoptosis in human T98G cells assessed as cell death at 20 uM after 48 hrs by propidium iodide staining based flow cytometric analysis; assay type: functional
Method in brief: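 T98G cells grown in DMEM with 10% heat-inactivated FBS and 2 mM L-glutamine at 37 °C, 5% CO2, then exposed 24–48 h (range 1–50 μM). Percent hypodiploid nuclei counted by flow cytometry, debris gated out. Three experiments in triplicate, mean ± SEM.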

Chain of Mitogen-activated protein kinase; ERK1/ERK2 (Homo sapiens) (P27361 whole entry, looked up): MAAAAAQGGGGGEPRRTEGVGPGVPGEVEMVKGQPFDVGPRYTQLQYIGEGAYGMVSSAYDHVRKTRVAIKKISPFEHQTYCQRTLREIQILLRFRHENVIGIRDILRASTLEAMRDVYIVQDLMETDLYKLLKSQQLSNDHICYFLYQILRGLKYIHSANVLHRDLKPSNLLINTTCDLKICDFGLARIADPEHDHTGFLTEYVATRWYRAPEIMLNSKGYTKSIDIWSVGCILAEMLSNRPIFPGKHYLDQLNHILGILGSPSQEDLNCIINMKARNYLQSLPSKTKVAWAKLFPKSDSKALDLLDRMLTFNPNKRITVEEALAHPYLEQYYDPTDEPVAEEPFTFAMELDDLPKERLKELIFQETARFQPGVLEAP
Chain of Mitogen-activated protein kinase; ERK1/ERK2 (Homo sapiens) (P28482 whole entry, looked up): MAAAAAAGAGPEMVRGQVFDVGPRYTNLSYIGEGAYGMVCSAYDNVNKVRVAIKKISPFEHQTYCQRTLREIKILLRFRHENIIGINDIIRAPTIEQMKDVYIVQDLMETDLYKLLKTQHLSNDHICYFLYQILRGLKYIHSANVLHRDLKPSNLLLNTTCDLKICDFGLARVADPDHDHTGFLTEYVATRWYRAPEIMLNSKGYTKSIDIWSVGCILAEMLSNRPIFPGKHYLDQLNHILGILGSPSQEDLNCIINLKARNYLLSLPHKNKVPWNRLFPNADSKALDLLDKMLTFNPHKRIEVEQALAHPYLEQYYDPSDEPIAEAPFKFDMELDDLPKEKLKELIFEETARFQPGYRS

COc1cc(O)c(CC=C(C)C)c(O)c1C(=O)/C=C/c1ccc(O)cc1 [XANTHOHUMOL]
inactive: Activity (U-87 MG [1]) | Activity (T98G [2]) | Activity (T98G [7]) | Activity (U-87 MG [9]) | Activity [11] | Activity (T98G [13]) | Activity (T98G [14]) | Activity (T98G [15]) | Activity [16] | Activity [17] | Activity (T98G [20])
50%: Activity (T98G [12]) | Activity (T98G [19])
500 mg/kg: LD50 [21]
active: Activity (T98G [3]) | Activity (T98G [4]) | Activity (T98G [5]) | Activity (U-87 MG [6]) | Activity (T98G [10]) | Activity (T98G [18]) | Activity (T98G [22])
Non-toxic: Activity [8]
40%: Activity (T98G [23])
